Laboratory results published in ChEMBL document CHEMBL1649472, “Soft-tissue penetration of ceftobiprole in healthy volunteers determined by in vivo microdialysis” (Antimicrob Agents Chemother, 2009).
Values after ≈ are worked out from the molar mass of the structure shown.

Tests used:
[1] = AUC in plasma of healthy human at 500 mg, po administered at tablet formulation with maximum release by microdialysis; type: ADME, organism-based
[2] = AUC in plasma of healthy human at 500 mg, po administered at tablet formulation with immediate release by microdialysis; type: ADME, organism-based
[3] = AUC in plasma of healthy human at 750 mg. po administered at tablet formulation with maximum release by microdialysis; type: ADME, organism-based
[4] = AUC in plasma of healthy human at 400 mg, po by microdialysis; type: ADME, organism-based
Streptococcus pneumoniae = experiment: Antibacterial activity against penicillin-resistant Streptococcus pneumoniae; type: functional
[5] = Half life in muscle of healthy human at 200 mg/l administered via microdialysis probe up to 12 hrs; type: ADME, tissue-based, Muscle tissue
Procedure, shortened: (§1)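 Twelve healthy volunteers were given a single 500 mg dose as a 2-h i.v. infusion. Microdialysis probes in skeletal muscle and s.c. adipose tissue were perfused with lactated Ringer's at 1.5 μl/min. Each probe was calibrated by retrodialysis with drug at 200 mg/liter, followed by a 4-h washout. Dialysate was collected every 20 min to 12 h, then at 16 and 24 h, and assayed by HPLC-UV. Values were recovery-corrected and analysed noncompartmentally.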

[6] = AUClast in muscle of healthy human at 200 mg/l administered via microdialysis probe up to 12 hrs; type: ADME, tissue-based, Muscle tissue; parameters: time < 12 hr; procedure, shortened: as §1
[7] = Volume of distribution at steady state in plasma of healthy human at […] […]; type: ADME, organism-based; settings: read-out: Vdss
Procedure, shortened: (§2)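 Twelve healthy volunteers received a single 500 mg dose as a 2-h i.v. infusion. K2EDTA blood was drawn from the opposite arm from predose to 24 h over 13 timepoints. Plasma was precipitated with acetonitrile/formic acid and perchloric acid. Protein binding was measured by ultrafiltration at 2 and 12 h, and free levels were derived per subject. Analysis was noncompartmental: linear-trapezoidal AUC, with λz from terminal-phase regression.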

[8] = fT>MIC in skeletal muscle of healthy human at 500 mg, iv by microdialysis
[9] = AUClast in adipose tissue of healthy human at 200 mg/l administered via microdialysis probe up to 12 hrs; type: ADME; parameters: time < 12 hr; procedure, shortened: as §1
[10] = AUC (0 to infinity) in adipose tissue of healthy human at 200 mg/l administered via microdialysis probe up to 12 hrs; type: ADME; parameters: time infinity; procedure, shortened: as §1
[11] = fT>MIC in adipose tissue of healthy human at 500 mg, iv by microdialysis
[12] = Half life in adipose tissue of healthy human at 200 mg/l administered via microdialysis probe up to 12 hrs; type: ADME, tissue-based; procedure, shortened: as §1
[13] = Cmax in muscle of healthy human at 200 mg/l administered via microdialysis probe up to 12 hrs; type: ADME, organism-based, Muscle tissue; procedure, shortened: as §1
[14] = Ratio of AUC in adipose tissue to fAUC in plasma of healthy human at 200 mg/l administered via microdialysis probe up to 12 hrs; type: ADME; settings: other
Staphylococcus aureus = experiment: Antibacterial activity against methicillin-resistant Staphylococcus aureus; type: functional
[15] = AUC (0 to infinity) in muscle of healthy human at 200 mg/l administered via microdialysis probe up to 12 hrs; type: ADME, tissue-based, Muscle tissue; parameters: time infinity; procedure, shortened: as §1
[16] = Cmax in adipose tissue of healthy human at 200 mg/l administered via microdialysis probe up to 12 hrs; type: ADME, organism-based; procedure, shortened: as §1
[17] = AUC (0 to infinity) in plasma of healthy human at […] up to 12 hrs; type: ADME; parameters: time infinity; procedure, shortened: as §2

Compound N[C@@H](C(=O)N[C@@H]1C(=O)N2C(C(=O)O)=C(Cl)CS[C@H]12)c1ccccc1 [CEFACLOR ANHYDROUS] has an AUC [1] of 13.7 µg·h/mL, an AUC [2] of 17.6 µg·h/mL and an AUC [3] of 22.1 µg·h/mL.

In the case of C=CC1=C(C(=O)O)N2C(=O)[C@@H](NC(=O)/C(=N\OCC(=O)O)c3csc(N)n3)[C@H]2SC1 [CEFIXIME], the AUC [4] is reported as 25.6 µg·h/mL.

With COCC1=C(C(=O)O)N2C(=O)[C@@H](NC(=O)/C(=N\OC)c3csc(N)n3)[C@H]2SC1 [CEFPODOXIME] the AUC [4] was 22.4 µg·h/mL.

Nc1nc(/C(=N/O)C(=O)N[C@@H]2C(=O)N3C(C(=O)O)=C(/C=C4\CCN([C@@H]5CCNC5)C4=O)CS[C@H]23)ns1 [CEFTOBIPROLE] showed an MIC90 (Streptococcus pneumoniae) of 2 mg/L (≈ 3.74 µM), a half-life [5] of 2.61 h and an AUC(0-t) at 12 h [6] of 50.6 µg·h/mL. It also gave a Vd [7] of 14.6 L, an Efficacy [8] of 53.6% and an AUC(0-t) at 12 h [9] of 34.3 µg·h/mL. For the same compound, the AUC(0-inf) [10] was 36.5 µg·h/mL, the Efficacy [11] was 35.1% and the half-life [12] was 2.56 h. The Cmax [13] was 14 µg/mL, the “Ratio AUC” value [14] was 0.49 and the MIC90 (Staphylococcus aureus) was 2 mg/L (≈ 3.74 µM). The AUC(0-inf) [15] was 53.2 µg·h/mL, the Cmax [16] was 9.61 µg/mL and the AUC(0-inf) [17] was 98 µg·h/mL.
